ChEMBL document CHEMBL3244323, “[1-Penicillamine,2-leucine]oxytocin. Synthesis and pharmacological and conformational studies of a potent peptide hormone inhibitor” (J Med Chem, 1979)
Changes are numbered by the printed parent chain. Calls of active or inactive are those of the source. The calls are words filed in the database; no cut-off is given here. *1 amine or outer side, *2 acyl side, *3 side chain or, on linkers, in order; H or OH if unused. Where a SMILES comes first, the peptide text is derived from it. Bridges are numbered along the chain shown (N, C = ends). [ ]: non-standard residue; d: D form. Tyr(3,5-Br2) = N[C@@H](Cc1cc(Br)c(O)c(Br)c1)C(=O)O; X1 = CCC(CC)(CC(=O)[*:1])S[*:2]; X2 = CC(C)(CC(=O)[*:1])S[*:2]; Pen = CC(C)(S)[C@H](N)C(=O)O

Assays:
Oxytocin receptor [1] = molecular target: T1, Oxytocin receptor (Homo sapiens, UniProt P30559); experiment: Antagonist activity at oxytocin receptor (unknown origin) assessed as inhibition of agonist-induced oxytocic response; settings: read-out: pA2 (converted)
T1 sequence (P30559 whole entry): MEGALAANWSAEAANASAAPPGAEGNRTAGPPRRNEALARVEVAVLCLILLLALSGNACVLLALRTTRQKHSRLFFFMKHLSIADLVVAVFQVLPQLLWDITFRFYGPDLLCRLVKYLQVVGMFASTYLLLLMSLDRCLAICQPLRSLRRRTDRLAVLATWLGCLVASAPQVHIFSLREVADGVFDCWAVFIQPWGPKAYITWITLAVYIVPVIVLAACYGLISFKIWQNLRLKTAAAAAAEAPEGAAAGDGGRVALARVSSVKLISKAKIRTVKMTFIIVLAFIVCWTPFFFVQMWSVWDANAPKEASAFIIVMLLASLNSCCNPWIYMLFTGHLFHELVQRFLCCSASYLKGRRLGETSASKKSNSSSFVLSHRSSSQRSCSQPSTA
How it was run: (§1)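 Isolated uteri from rats in natural estrus, suspended in Mg-free van Dyke-Hasting's solution with isotonic contraction recording, bath 30 °C. Antagonism of oxytocin was analysed by the Schild method. pA2 is the negative log of the average molar antagonist concentration that reduces the response to 2x units of oxytocin to the response to x units.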

[2] = molecular target: T2, Oxytocin receptor (Mus musculus) (UniProt P97926); experiment: Antagonist activity at oxytocin receptor in mouse mammary gland tissue assessed as inhibition of oxytocin-induced milk ejection by spectrophotometry
T2 sequence (whole entry): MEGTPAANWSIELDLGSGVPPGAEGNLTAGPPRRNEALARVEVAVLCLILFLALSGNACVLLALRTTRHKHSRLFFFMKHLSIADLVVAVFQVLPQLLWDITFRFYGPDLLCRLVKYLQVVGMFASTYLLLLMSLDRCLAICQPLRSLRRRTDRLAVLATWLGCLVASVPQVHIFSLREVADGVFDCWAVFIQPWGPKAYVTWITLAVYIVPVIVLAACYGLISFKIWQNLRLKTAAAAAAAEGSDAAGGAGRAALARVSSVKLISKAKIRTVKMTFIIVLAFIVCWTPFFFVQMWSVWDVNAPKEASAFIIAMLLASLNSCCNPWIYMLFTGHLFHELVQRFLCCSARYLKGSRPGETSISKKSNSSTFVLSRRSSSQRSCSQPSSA
How it was run: (§2)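 Mouse mammary gland tissue was incubated in vitro with oxytocin alone, or with oxytocin plus antagonist at up to 10^-5 M. Released milk was measured spectrophotometrically as absorbance. Values are mean ± SE from tissue of four mice.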

Oxytocin receptor [3] = molecular target: T3, Oxytocin receptor (Rattus norvegicus, UniProt P70536); experiment: Antagonist activity at oxytocin receptor in rat assessed as inhibition of agonist-induced oxytocic response; settings: read-out: pA2 (converted); how it was run: as §1
T3 sequence (P70536 whole entry): T2 sequence (whole entry) with I11V, A23E, L27R, R33Q, A159G, V169A, S245N, L344F, I361V

[4] = molecular target: T4, Oxytocin receptor (Rattus norvegicus) (UniProt P70536); experiment: Antagonist activity at oxytocin receptor in isolated rat uterus assessed as reduction of subsequent contractions at 0.25 ug/ml measured during 10 mins interval of compound dosing
T4 sequence (whole entry): T2 sequence (whole entry) with I11V, A23E, L27R, R33Q, A159G, V169A, S245N, L344F, I361V

[5] = molecular target: T4, Oxytocin receptor (Rattus norvegicus); experiment: Antagonist activity at oxytocin receptor in isolated rat uterus assessed as inhibition of oxytocin-induced oxytocic response at 0.25 ug/ml followed by compound washout
[6] = molecular target: T4, Oxytocin receptor (Rattus norvegicus); experiment: Antagonist activity at oxytocin receptor in isolated rat uterus assessed as inhibition of oxytocin-induced contractions at 0.25 ug/ml dosed at the peak of first contraction measured during 10 mins interval of compound dosing
[7] = molecular target: T4, Oxytocin receptor (Rattus norvegicus); experiment: Antagonist activity at oxytocin receptor in isolated rat uterus assessed as inhibition of oxytocin-induced oxytocic response at 20:1 compound to oxytocin ratio pretreated for 10 to 20 secs prior to oxytocin addition; settings: concentration not given here
[8] = molecular target: T4, Oxytocin receptor (Rattus norvegicus); experiment: Antagonist activity at oxytocin receptor in isolated rat uterus assessed as inhibition of oxytocin-induced oxytocic response at 20:1 compound to oxytocin ratio pretreated up to 90 secs prior to oxytocin addition
[9] = molecular target: T2, Oxytocin receptor (Mus musculus); experiment: Agonist activity at oxytocin receptor in mouse mammary gland tissue assessed as milk-ejecting activity at 10^-5 M by spectrophotometry
[10] = molecular target: T4, Oxytocin receptor (Rattus norvegicus); experiment: Antagonist activity at oxytocin receptor in isolated rat uterus assessed as inhibition of oxytocin-induced oxytocic response at 20:1 compound to oxytocin ratio followed by compound washout
[11] = molecular target: T4, Oxytocin receptor (Rattus norvegicus); experiment: Antagonist activity at oxytocin receptor in isolated rat uterus assessed as inhibition of oxytocic response at 0.25 ug/ml added simultaneously with oxytocin
[12] = molecular target: T4, Oxytocin receptor (Rattus norvegicus); experiment: Antagonist activity at oxytocin receptor in isolated rat uterus assessed as incidence of regular phasic contractions of uterus at 0.25 ug/ml
[13] = molecular target: T2, Oxytocin receptor (Mus musculus); experiment: Antagonist activity at oxytocin receptor in mouse mammary gland tissue assessed as inhibition of oxytocin-induced milk ejection at 7.5X10'-6 M by spectrophotometry; how it was run: as §2
[14] = molecular target: T4, Oxytocin receptor (Rattus norvegicus); experiment: Antagonist activity at oxytocin receptor in isolated rat uterus assessed as incidence of regular phasic contractions of uterus at 0.25 ug/ml measured during 6 mins interval of compound dosing
[15] = molecular target: T4, Oxytocin receptor (Rattus norvegicus); experiment: Antagonist activity at oxytocin receptor in isolated rat uterus assessed as inhibition of oxytocic response at 0.25 ug/ml pretreated for 30 secs prior to oxytocin addition relative to control
Oxytocin receptor [16] = molecular target: T3, Oxytocin receptor; experiment: Antagonist activity at oxytocin receptor in isolated rat uterus assessed as inhibition of oxytocin-induced oxytocic response; settings: read-out: pA2 (converted); how it was run: as §1
[17] = molecular target: T5, Oxytocin receptor (Homo sapiens) (UniProt P30559); experiment: Agonist activity at oxytocin receptor (unknown origin)
T5 sequence (whole entry): T1 sequence (P30559 whole entry)

## CC[C@H](C)[C@@H]1NC(=O)[C@H](Cc2ccc(O)cc2)NC(=O)[C@@H](N)C(C)(C)SSC[C@@H](C(=O)N2CCC[C@H]2C(=O)N[C@@H](CC(C)C)C(=O)NCC(N)=O)NC(=O)[C@H](CC(N)=O)NC(=O)[C@H](CCC(N)=O)NC1=O
Oxytocin receptor [1]
  Kb: 0.138 µM
[2]
  inhibition: Active

## CC[C@H](C)[C@@H]1NC(=O)[C@H](Cc2ccc(O)cc2)NC(=O)CC(CC)(CC)SSC[C@@H](C(=O)N2CCC[C@H]2C(=O)N[C@@H](CC(C)C)C(=O)NCC(N)=O)NC(=O)[C@H](CC(N)=O)NC(=O)[C@H](CC(C)C)NC1=O (YILNCPLG-NH2; linker N-5 via X1)
Oxytocin receptor [1]
  Kb: 0.0955 µM

## CC[C@H](C)[C@@H]1NC(=O)[C@H](Cc2cc(Br)c(O)c(Br)c2)NC(=O)CC(CC)(CC)SSC[C@@H](C(=O)N2CCC[C@H]2C(=O)N[C@@H](CC(C)C)C(=O)NCC(N)=O)NC(=O)[C@H](CC(N)=O)NC(=O)[C@H](CCC(N)=O)NC1=O ([Tyr(3,5-Br2)]IQNCPLG-NH2; linker N-5 via X1)
Oxytocin receptor [3]
  Kb: 0.0832 µM

## CC[C@H](C)[C@@H]1NC(=O)[C@H](Cc2ccc(O)cc2)NC(=O)CC(C)(C)SSC[C@@H](C(=O)N2CCC[C@H]2C(=O)N[C@@H](CC(C)C)C(=O)NCC(N)=O)NC(=O)[C@H](CC(N)=O)NC(=O)[C@H](CCC(N)=O)NC1=O (YIQNCPLG-NH2; linker N-5 via X2)
Oxytocin receptor [1]
  Kb: 0.115 µM

## CC[C@H](C)[C@@H]1NC(=O)[C@H](Cc2ccc(O)cc2)NC(=O)CC(C)(C)SSC[C@@H](C(=O)N2CCC[C@H]2C(=O)N[C@@H](CC(C)C)C(=O)NCC(N)=O)NC(=O)[C@H](CC(N)=O)NC(=O)[C@H]([C@@H](C)O)NC1=O (YITNCPLG-NH2; linker N-5 via X2)
Oxytocin receptor [3]
  Kb: 0.0316 µM

## CC[C@H](C)[C@@H]1NC(=O)[C@H](CC(C)C)NC(=O)[C@@H](N)C(C)(C)SSC[C@@H](C(=O)N2CCC[C@H]2C(=O)N[C@@H](CC(C)C)C(=O)NCC(N)=O)NC(=O)[C@H](CC(N)=O)NC(=O)[C@H](CCC(N)=O)NC1=O (H-[Pen]LIQNCPLG-NH2; disulfide 1-6)
[4]
  Activity: Active
[5]
  inhibition: inactive
[6]
  inhibition: Active
[7]
  inhibition: 50%
[8]
  inhibition: Active
[9]
  Activity: inactive
[10]
  inhibition: inactive
[11]
  inhibition: inactive
[12]
  Activity: inactive
[13]
  inhibition: Active
[14]
  inhibition: inactive
[15]
  inhibition: 60%
Oxytocin receptor [16]
  Kb: 0.0724 µM

## CC[C@H](C)[C@@H]1NC(=O)[C@H](Cc2ccc(O)cc2)NC(=O)[C@@H](N)C(C)(C)SSC[C@@H](C(=O)N2CCC[C@H]2C(=O)N[C@@H](CC(C)C)C(=O)NCC(N)=O)NC(=O)[C@H](CC(N)=O)NC(=O)[C@H](CC(C)C)NC1=O (H-[Pen]YILNCPLG-NH2; disulfide 1-6)
Oxytocin receptor [1]
  Kb: 0.17 µM

## CC[C@H](C)[C@@H]1NC(=O)[C@H](Cc2ccc(O)cc2)NC(=O)CC(CC)(CC)SSC[C@@H](C(=O)N2CCC[C@H]2C(=O)N[C@@H](CC(C)C)C(=O)NCC(N)=O)NC(=O)[C@H](CC(N)=O)NC(=O)[C@H](CCC(N)=O)NC1=O (YIQNCPLG-NH2; linker N-5 via X1)
Oxytocin receptor [1]
  Kb: 0.0575 µM

## CC[C@H](C)[C@@H]1NC(=O)[C@H](CC(C)C)NC(=O)[C@@H](N)CSSC[C@@H](C(=O)N2CCC[C@H]2C(=O)N[C@@H](CC(C)C)C(=O)NCC(N)=O)NC(=O)[C@H](CC(N)=O)NC(=O)[C@H](CCC(N)=O)NC1=O (H-CLIQNCPLG-NH2; disulfide 1-6)
[17]
  Activity: 0.5 U/mg

## CC[C@H](C)[C@@H]1NC(=O)[C@H](Cc2cc(Br)c(O)c(Br)c2)NC(=O)CCSSC[C@@H](C(=O)N2CCC[C@H]2C(=O)N[C@@H](CC(C)C)C(=O)NCC(N)=O)NC(=O)[C@H](CC(N)=O)NC(=O)[C@H](CCC(N)=O)NC1=O
Oxytocin receptor [3]
  Kb: 0.0891 µM

## CC[C@H](C)[C@@H]1NC(=O)[C@H](Cc2ccc(O)cc2)NC(=O)CCSSCC(C(=O)N2CCC[C@H]2C(=O)N[C@@H](CC(C)C)C(=O)NCC(N)=O)NC(=O)[C@H](CC(N)=O)NC(=O)[C@H](CCC(N)=O)NC1=O (single isomer, unassigned)
[17]
  Activity: 803 U/mg
